Our source for the EC50, Activity and fold change (FC) values is ChEMBL document CHEMBL4177625, “Ability of higenamine and related compounds to enhance glucose uptake in L6 cells” (Bioorg Med Chem, 2017).

Active and inactive are the calls of the source. The calls are words filed in the database; no cut-off is given here.

In general, EC50 refers to the concentration needed to bring the measured effect to its halfway point.

What all share (type): functional
The target of experiment [1] is Beta-2 adrenergic receptor (Rattus norvegicus, UniProt P10608). The experiment is described as follows: Agonist activity at beta2 adrenergic receptor in rat L6 cell lysate assessed as increase in intracellular 2-deoxyglucose uptake preincubated for 4 hrs followed by 2-deoxyglucose addition measured after 20 mins by fluorescence-based enzymatic assay relative to control. The gist of the method: (§1)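 L6 rat myoblasts (JCRB9081) were grown in DMEM with 10% FBS at 37°C under 10% CO2. At confluence they were differentiated in DMEM with 2% horse serum for 6–8 days. Cells were serum-starved, then exposed to sample in serum-free DMEM for 4 h, with 100 nM insulin as the positive control. They were rinsed in KRPH buffer pH 7.4 and given 1 mM 2-deoxyglucose for 20 min. After washing, cells were lysed in 0.05 M NaOH and lysate 2-deoxyglucose was quantified enzymatically by fluorescence.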
Chain of Beta-2 adrenergic receptor (P10608 whole entry): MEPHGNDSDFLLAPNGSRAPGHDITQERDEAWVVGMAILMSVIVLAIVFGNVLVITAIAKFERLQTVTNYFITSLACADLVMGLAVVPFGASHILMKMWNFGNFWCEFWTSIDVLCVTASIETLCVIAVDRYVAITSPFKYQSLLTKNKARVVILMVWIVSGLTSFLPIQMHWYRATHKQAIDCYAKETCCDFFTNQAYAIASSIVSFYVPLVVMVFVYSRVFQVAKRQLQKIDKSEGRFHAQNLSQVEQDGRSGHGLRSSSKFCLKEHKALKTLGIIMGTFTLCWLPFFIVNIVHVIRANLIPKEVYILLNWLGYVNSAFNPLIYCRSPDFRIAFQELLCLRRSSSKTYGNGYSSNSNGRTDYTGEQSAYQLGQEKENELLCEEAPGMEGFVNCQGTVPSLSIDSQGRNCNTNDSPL

Experiment [2] addresses Beta-2 adrenergic receptor (Rattus norvegicus) (UniProt P10608). The experiment is described as follows: Agonist activity at beta2 adrenergic receptor in rat L6 cell lysate assessed as increase in intracellular 2-deoxyglucose uptake at 0.1 to 100 uM preincubated for 4 hrs followed by 2-deoxyglucose measured after 20 mins by fluorescence-based enzymatic assay relative to control. In outline:
as §1

For experiment [3] the target is unchanged. The experiment in a line: Agonist activity at beta2 adrenergic receptor in rat L6 cell lysate assessed as increase in intracellular 2-deoxyglucose uptake at 10 to 100 uM preincubated for 4 hrs followed by 2-deoxyglucose measured after 20 mins by fluorescence-based enzymatic assay relative to control. The gist of the method: as §1
For experiment [4] the target is unchanged. The experiment is described as follows: Agonist activity at beta2 adrenergic receptor in rat L6 cell lysate assessed as increase in intracellular 2-deoxyglucose uptake at more than 5 uM preincubated for 4 hrs followed by 2-deoxyglucose measured after 20 mins by fluorescence-based enzymatic assay relative to control. The gist of the method:
as §1

For experiment [5] the target is unchanged. The experiment in a line: Agonist activity at beta2 adrenergic receptor in rat L6 cell lysate assessed as increase in intracellular 2-deoxyglucose uptake at 0.5 to 100 uM preincubated for 4 hrs followed by 2-deoxyglucose measured after 20 mins by fluorescence-based enzymatic assay relative to control. The gist of the method: as §1
Experiment [6] shares this target. The experiment is described as follows: Agonist activity at beta2 adrenergic receptor in rat L6 cell lysate assessed as increase in intracellular 2-deoxyglucose uptake at 0.1 to 100 uM preincubated for 4 hrs followed by 2-deoxyglucose measured after 20 mins by fluorescence-based enzymatic assay relative to higenamine. In outline: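 Differentiated L6 rat myotubes (2% horse serum, 6–8 days post-confluence) serum-starved, then exposed to sample in serum-free DMEM for 4 h; insulin 100 nM as positive control. Rinsed with KRPH buffer (pH 7.4), given 1 mM 2-deoxyglucose for 20 min, washed thrice, lysed in 0.05 M NaOH; lysate 2-deoxyglucose measured enzymatically by fluorescence.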

For experiment [7] the target is unchanged. The experiment is described as follows: Agonist activity at beta2 adrenergic receptor in rat L6 cell lysate assessed as increase in intracellular 2-deoxyglucose uptake at 100 uM preincubated for 4 hrs followed by 2-deoxyglucose measured after 20 mins by fluorescence-based enzymatic assay relative to control. The gist of the method:
as §1

Chain of Beta-2 adrenergic receptor (Rattus norvegicus) (P10608 whole entry, looked up): as the sequence (P10608 whole entry) above

Consider `OC[C@H]1O[C@@H](Oc2ccc(C[C@H]3NCCc4cc(O)c(O)cc43)cc2)[C@H](O)[C@@H](O)[C@@H]1O`, for which, in experiment [1], the EC50 was determined as 9000 nM.

Consider `COc1ccc(CC2NCCc3cc(O)c(O)cc32)cc1` (stereo unspecified), for which the outcome in experiment [2] was Active.

On to `Oc1ccc(C[C@H]2NCCc3cc(O)c(O)cc32)cc1` [(+)-HIGENAMINE], for which, in experiment [1], the concentration giving a half-maximal response (EC50) is 4500 nM.

For the molecule `Oc1ccc(CC2NCCc3cc(O)c(O)cc32)cc1` (stereo unspecified), the result in experiment [3] was Active. In addition, in experiment [4], the fold change (FC) was greater than 2.

Regarding `COc1cc2c(cc1O)C(Cc1ccc(O)cc1)NCC2` (stereo unspecified), the fold change (FC) in experiment [5] is 1.6. Besides, in experiment [6], the Activity came out at 40%.

For `CN1CCc2cc(O)c(O)cc2C1Cc1ccc(O)cc1` (stereo unspecified), the outcome in experiment [5] was Active. In experiment [7], the fold change (FC) was 1.2.

With `Oc1ccc(C[C@@H]2NCCc3cc(O)c(O)cc32)cc1` [(-)-HIGENAMINE], the EC50 in experiment [1] turned out to be 600 nM.

`COc1cc2c(cc1OC)C(Cc1ccc(O)cc1)NCC2` (stereo unspecified): the outcome in experiment [2] was Active.

In the case of `CNC[C@H](O)c1ccc(O)c(O)c1`, the outcome in experiment [3] was Active.

For `NC[C@H](O)c1ccc(O)c(O)c1`, in experiment [3], the result was Active.

Turning to `COc1cc2c(cc1O)CCNC2Cc1ccc(O)cc1` (stereo unspecified), the result in experiment [5] was Active. The fold change (FC) in experiment [7] was found to be 1.2.

With `OC[C@H]1O[C@@H](Oc2ccc(C[C@@H]3NCCc4cc(O)c(O)cc43)cc2)[C@H](O)[C@@H](O)[C@@H]1O`, the EC50 in experiment [1] was determined as 1300 nM.
